The source made the active and inactive calls.
Assays:
MOLT-4 = assay: Cytotoxicity against human MOLT4 cells assessed as cell growth at 1 x 10^-5 M; assay type: functional, cell-based
Procedure, shortened: (§1)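 Run by the NCI Developmental Therapeutics Program (DTP) as its one-dose screen across the 60 human tumour cell line panel.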

KM12 = assay: Cytotoxicity against human KM12 cells assessed as cell growth at 1 x 10^-5 M; assay type: functional, cell-based; procedure, shortened: as §1
CCRF-CEM = assay: Cytotoxicity against human CCRF-CEM cells assessed as cell growth at 1 x 10^-5 M; assay type: functional, cell-based; procedure, shortened: as §1
DU-145 = assay: Cytotoxicity against human DU145 cells assessed as cell growth at 1 x 10^-5 M; assay type: functional, cell-based; procedure, shortened: as §1
SK-OV-3 = assay: Cytotoxicity against human SKOV3 cells assessed as cell growth at 1 x 10^-5 M; assay type: functional, cell-based; procedure, shortened: as §1
Escherichia coli [1] = assay: Effect on photodynamic inactivation in Escherichia coli pUC19 DNA assessed as photo-mediated DNA cleavage at 10 to 100 uM by ethidium bromide gel-electrophoresis analysis
NCI/ADR-RES = assay: Cytotoxicity against human NCI-ADR-RES cells assessed as cell growth at 1 x 10^-5 M; assay type: functional, cell-based; procedure, shortened: as §1
MDA-MB-435 = assay: Cytotoxicity against human MDA-MB-435 cells assessed as cell growth at 1 x 10^-5 M; assay type: functional, cell-based; procedure, shortened: as §1
ACHN = assay: Cytotoxicity against human ACHN cells assessed as cell growth at 1 x 10^-5 M; assay type: functional, cell-based; procedure, shortened: as §1
TK-10 = assay: Cytotoxicity against human TK10 cells assessed as cell growth at 1 x 10^-5 M; assay type: functional, cell-based
Procedure, shortened: (§2)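 Tested by the NCI Developmental Therapeutics Program in its one-dose screen across the 60 human tumour cell line panel.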

NCI-H322M = assay: Cytotoxicity against human NCI-H322M cells assessed as cell growth at 1 x 10^-5 M; assay type: functional, cell-based; procedure, shortened: as §1
HCT-15 = assay: Cytotoxicity against human HCT15 cells assessed as cell growth at 1 x 10^-5 M; assay type: functional, cell-based; procedure, shortened: as §1
PC-3 = assay: Cytotoxicity against human PC3 cells assessed as cell growth at 1 x 10^-5 M; assay type: functional, cell-based; procedure, shortened: as §1
A549 = assay: Cytotoxicity against human A549 cells assessed as cell growth at 1 x 10^-5 M; assay type: functional, cell-based; procedure, shortened: as §1
NCI-H23 = assay: Cytotoxicity against human NCI-H23 cells assessed as cell growth at 1 x 10^-5 M; assay type: functional, cell-based; procedure, shortened: as §1
HOP-62 = assay: Cytotoxicity against human HOP62 cells assessed as cell growth at 1 x 10^-5 M; assay type: functional, cell-based; procedure, shortened: as §1
SK-MEL-28 = assay: Cytotoxicity against human SK-MEL-28 cells assessed as cell growth at 1 x 10^-5 M; assay type: functional, cell-based; procedure, shortened: as §1
SF-268 = assay: Cytotoxicity against human SF268 cells assessed as cell growth at 1 x 10^-5 M; assay type: functional, cell-based; procedure, shortened: as §1
OVCAR-8 = assay: Cytotoxicity against human OVCAR8 cells assessed as cell growth at 1 x 10^-5 M; assay type: functional, cell-based; procedure, shortened: as §1
HT-29 = assay: Cytotoxicity against human HT-29 cells assessed as cell growth at 1 x 10^-5 M; assay type: functional, cell-based; procedure, shortened: as §1
786-0 = assay: Cytotoxicity against human 786-0 cells assessed as cell growth at 1 x 10^-5 M; assay type: functional, cell-based; procedure, shortened: as §1
Escherichia coli [2] = assay: Effect on Copper-mediated Escherichia coli pUC19 DNA cleavage at 100 uM by gel-electrophoresis analysis
T47D = assay: Cytotoxicity against human T47D cells assessed as cell growth at 1 x 10^-5 M; assay type: functional, cell-based; procedure, shortened: as §2
SW-620 = assay: Cytotoxicity against human SW620 cells assessed as cell growth at 1 x 10^-5 M; assay type: functional, cell-based; procedure, shortened: as §2
COLO 205 = assay: Cytotoxicity against human COLO205 cells assessed as cell growth at 1 x 10^-5 M; assay type: functional, cell-based; procedure, shortened: as §1
SN12C = assay: Cytotoxicity against human SN12C cells assessed as cell growth at 1 x 10^-5 M; assay type: functional, cell-based; procedure, shortened: as §1
SNB-75 = assay: Cytotoxicity against human SNB75 cells assessed as cell growth at 1 x 10^-5 M; assay type: functional, cell-based; procedure, shortened: as §1
HL-60(TB) = assay: Cytotoxicity against human HL-60(TB) cells assessed as cell growth at 1 x 10^-5 M; assay type: functional, cell-based
Procedure, shortened: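 Run by the NCI Developmental Therapeutics Program (DTP) within its 60 human tumour cell line one-dose screen.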

NCI-H522 = assay: Cytotoxicity against human NCI-H522 cells assessed as cell growth at 1 x 10^-5 M; assay type: functional, cell-based; procedure, shortened: as §1
U-251 = assay: Cytotoxicity against human U251 cells assessed as cell growth at 1 x 10^-5 M; assay type: functional, cell-based; procedure, shortened: as §2
HCT-116 = assay: Cytotoxicity against human HCT116 cells assessed as cell growth at 1 x 10^-5 M; assay type: functional, cell-based; procedure, shortened: as §1
Malme-3M = assay: Cytotoxicity against human MALME-3M cells assessed as cell growth at 1 x 10^-5 M; assay type: functional, cell-based; procedure, shortened: as §1
Hs-578T = assay: Cytotoxicity against human Hs578T cells assessed as cell growth at 1 x 10^-5 M; assay type: functional, cell-based; procedure, shortened: as §1
A498 = assay: Cytotoxicity against human A498 cells assessed as cell growth at 1 x 10^-5 M; assay type: functional, cell-based; procedure, shortened: as §1
MDA-MB-468 = assay: Cytotoxicity against human MDA-MB-468 cells assessed as cell growth at 1 x 10^-5 M; assay type: functional, cell-based; procedure, shortened: as §1
Escherichia coli [3] = assay: Effect on Copper-mediated Escherichia coli pBR322 DNA cleavage at 100 uM by gel-electrophoresis analysis
NCI-H460 = assay: Cytotoxicity against human NCI-H460 cells assessed as cell growth at 1 x 10^-5 M; assay type: functional, cell-based; procedure, shortened: as §1
SR = assay: Cytotoxicity against human SR cells assessed as cell growth at 1 x 10^-5 M; assay type: functional, cell-based; procedure, shortened: as §1
LOX IMVI = assay: Cytotoxicity against human LOXIMVI cells assessed as cell growth at 1 x 10^-5 M; assay type: functional, cell-based; procedure, shortened: as §1
SF-295 = assay: Cytotoxicity against human SF295 cells assessed as cell growth at 1 x 10^-5 M; assay type: functional, cell-based; procedure, shortened: as §1
NCI-H226 = assay: Cytotoxicity against human NCI-H226 cells assessed as cell growth at 1 x 10^-5 M; assay type: functional, cell-based; procedure, shortened: as §1
SF-539 = assay: Cytotoxicity against human SF539 cells assessed as cell growth at 1 x 10^-5 M; assay type: functional, cell-based; procedure, shortened: as §1
M14 = assay: Cytotoxicity against human M14 cells assessed as cell growth at 1 x 10^-5 M; assay type: functional, cell-based; procedure, shortened: as §1
SNB-19 = assay: Cytotoxicity against human SNB19 cells assessed as cell growth at 1 x 10^-5 M; assay type: functional, cell-based; procedure, shortened: as §1
IGROV-1 = assay: Cytotoxicity against human IGROV1 cells assessed as cell growth at 1 x 10^-5 M; assay type: functional, cell-based; procedure, shortened: as §1
RXF 393 = assay: Cytotoxicity against human RXF393 cells assessed as cell growth at 1 x 10^-5 M; assay type: functional, cell-based; procedure, shortened: as §1
MCF7 = assay: Cytotoxicity against human MCF7 cells assessed as cell growth at 1 x 10^-5 M; assay type: functional, cell-based; procedure, shortened: as §1
SK-MEL-5 = assay: Cytotoxicity against human SK-MEL-5 cells assessed as cell growth at 1 x 10^-5 M; assay type: functional, cell-based; procedure, shortened: as §1
HOP-92 = assay: Cytotoxicity against human HOP92 cells assessed as cell growth at 1 x 10^-5 M; assay type: functional, cell-based; procedure, shortened: as §1
UACC-62 = assay: Cytotoxicity against human UACC62 cells assessed as cell growth at 1 x 10^-5 M; assay type: functional, cell-based; procedure, shortened: as §2
OVCAR-3 = assay: Cytotoxicity against human OVCAR3 cells assessed as cell growth at 1 x 10^-5 M; assay type: functional, cell-based; procedure, shortened: as §1
UACC-257 = assay: Cytotoxicity against human UACC257 cells assessed as cell growth at 1 x 10^-5 M; assay type: functional, cell-based; procedure, shortened: as §2
HCC 2998 = assay: Cytotoxicity against human HCC2998 cells assessed as cell growth at 1 x 10^-5 M; assay type: functional, cell-based; procedure, shortened: as §1
OVCAR-4 = assay: Cytotoxicity against human OVCAR4 cells assessed as cell growth at 1 x 10^-5 M; assay type: functional, cell-based; procedure, shortened: as §1
SK-MEL-2 = assay: Cytotoxicity against human SK-MEL-2 cells assessed as cell growth at 1 x 10^-5 M; assay type: functional, cell-based; procedure, shortened: as §1
BT-549 = assay: Cytotoxicity against human BT549 cells assessed as cell growth at 1 x 10^-5 M; assay type: functional, cell-based; procedure, shortened: as §1
MDA-MB-231 = assay: Cytotoxicity against human MDA-MB-231 cells assessed as cell growth at 1 x 10^-5 M; assay type: functional, cell-based; procedure, shortened: as §1
K562 = assay: Cytotoxicity against human K562 cells assessed as cell growth at 1 x 10^-5 M; assay type: functional, cell-based; procedure, shortened: as §1
CAKI-1 = assay: Cytotoxicity against human Caki1 cells assessed as cell growth at 1 x 10^-5 M; assay type: functional, cell-based; procedure, shortened: as §1
OVCAR-5 = assay: Cytotoxicity against human OVCAR5 cells assessed as cell growth at 1 x 10^-5 M; assay type: functional, cell-based; procedure, shortened: as §1
UO-31 = assay: Cytotoxicity against human UO31 cells assessed as cell growth at 1 x 10^-5 M; assay type: functional, cell-based; procedure, shortened: as §2

Cc1cc(O)c2c(c1)C1OC(=O)[C@H](Cc3ccc(NC(=O)COc4ccccc4)cc3)N1C1=C2C(=O)c2cccc(O[C@H]3C[C@@H](O)[C@@H](O)[C@H](C)O3)c2C1=O (stereo partly specified)
inactive: growth inhibition (GI) (MOLT-4) | growth inhibition (GI) (KM12) | growth inhibition (GI) (CCRF-CEM) | growth inhibition (GI) (DU-145) | growth inhibition (GI) (SK-OV-3) | Activity (Escherichia coli [1]) | growth inhibition (GI) (NCI/ADR-RES) | growth inhibition (GI) (MDA-MB-435) | growth inhibition (GI) (ACHN) | growth inhibition (GI) (TK-10) | growth inhibition (GI) (NCI-H322M) | growth inhibition (GI) (HCT-15) | growth inhibition (GI) (PC-3) | growth inhibition (GI) (A549) | growth inhibition (GI) (NCI-H23) | growth inhibition (GI) (HOP-62) | growth inhibition (GI) (SK-MEL-28) | growth inhibition (GI) (SF-268) | growth inhibition (GI) (OVCAR-8) | growth inhibition (GI) (HT-29) | growth inhibition (GI) (786-0) | Activity (Escherichia coli [2]) | growth inhibition (GI) (T47D) | growth inhibition (GI) (SW-620) | growth inhibition (GI) (COLO 205) | growth inhibition (GI) (SN12C) | growth inhibition (GI) (SNB-75) | growth inhibition (GI) (HL-60(TB)) | growth inhibition (GI) (NCI-H522) | growth inhibition (GI) (U-251) | growth inhibition (GI) (HCT-116) | growth inhibition (GI) (Malme-3M) | growth inhibition (GI) (Hs-578T) | growth inhibition (GI) (A498) | growth inhibition (GI) (MDA-MB-468) | Activity (Escherichia coli [3]) | growth inhibition (GI) (NCI-H460) | growth inhibition (GI) (SR) | growth inhibition (GI) (LOX IMVI) | growth inhibition (GI) (SF-295) | growth inhibition (GI) (NCI-H226) | growth inhibition (GI) (SF-539) | growth inhibition (GI) (M14) | growth inhibition (GI) (SNB-19) | growth inhibition (GI) (IGROV-1) | growth inhibition (GI) (RXF 393) | growth inhibition (GI) (MCF7) | growth inhibition (GI) (SK-MEL-5) | growth inhibition (GI) (HOP-92) | growth inhibition (GI) (UACC-62) | growth inhibition (GI) (OVCAR-3) | growth inhibition (GI) (UACC-257) | growth inhibition (GI) (HCC 2998) | growth inhibition (GI) (OVCAR-4) | growth inhibition (GI) (SK-MEL-2) | growth inhibition (GI) (BT-549) | growth inhibition (GI) (MDA-MB-231) | growth inhibition (GI) (K562) | growth inhibition (GI) (CAKI-1) | growth inhibition (GI) (OVCAR-5) | growth inhibition (GI) (UO-31)
